Data from ChEMBL document CHEMBL4376884, “Toward a Rational Design of Polyamine-Based Zinc-Chelating Agents for Cancer Therapies” (J Med Chem, 2020).
pIC50: −log10 of the molar value. Calls of active or inactive are those of the source. No cut-off for these calls is given here.

Columns and labels:
PC-3 [1] = assay: Antiproliferative activity against human PC3 cells assessed as reduction in cell viability at 10 uM incubated for 48 hrs in presence of Fe3+ ion by MTT assay; type: functional, cell-based
Procedure, shortened: (§1)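 LN229 and PC3 cells plated, then 24 h later given 10 µM compound with or without 15 µM ZnCl2, CuCl2, FeCl2 or FeCl3 for 48 h. Medium replaced, MTT (12 mM solution) added for 4 h, formazan dissolved in DMSO, absorbance read at 540 nm. Percent viable versus untreated; mean ± SD of three experiments in triplicate.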

PC-3 [2] = assay: Cell cycle arrest in human PC3 cells assessed as cell accumulation at G2/M phase at 10 uM incubated for 24 hrs by propidium iodide staining based flow cytometry analysis relative to control; type: functional
LN-229 [3] = assay: Induction of cell morphological changes in human LN229 cells assessed as cell shrinkage at 10 uM incubated for 24 to 48 hrs by phase contrast microscopy; type: functional, cell-based
Procedure, shortened: (§2)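 LN229 and PC3 cells exposed to 10 µM compound for the indicated time-points, then imaged live by phase-contrast microscopy for morphology.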

LN-229 [4] = assay: Induction of cell morphological changes in human LN229 cells assessed as loss of cell adherence at 10 uM incubated for 24 to 48 hrs by phase contrast microscopy; type: functional, cell-based; procedure, shortened: as §2
PC-3 [5] = assay: Induction of apoptosis in human PC3 cells assessed as late apoptotic cells at 10 uM incubated for 24 hrs by annexin V-FITC and propidium iodide staining based flow cytometry analysis (reference value: 0.52 %); type: functional
LN-229 [6] = assay: Induction of cellular senescence in human LN229 cells assessed as wider cells at 10 uM incubated for 24 hrs by phase contrast microscopy; type: functional, cell-based
Procedure, shortened: (§3)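 LN229 and PC3 cells, 12×10^4 per well in 6-well plates, treated with 10 µM compound for 24 h. Senescence-associated β-gal staining: fixed in 2% formaldehyde/0.2% glutaraldehyde for 10 min at RT, stained with 1 mg/mL X-gal at 37 °C for 24 h without CO2. Blue cells counted in at least 10 fields at 10x and given as percent of total; four independent experiments. Morphology viewed by phase contrast at ×100.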

[7] = Metal chelating activity assessed as Zn2+-compound complex formation at physiological pH 7.4 by quantum mechanical studies
Procedure, shortened: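 Zn2+ complexes modelled by DFT, B3LYP, gas phase. Basis set def2-SV(P), with MDF10 Stuttgart-Dresden effective core potential for Zn and Grimme dispersion correction. Vibrational frequencies and zero-point correction computed for each minimum.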

LN-229 [8] = assay: Antiproliferative activity against human LN229 cells assessed as reduction in cell viability at 10 uM incubated for 48 hrs in presence of Cu2+ ion by MTT assay; type: functional, cell-based; procedure, shortened: as §1
Z-138 = assay: Induction of apoptosis in human Z138 cells assessed as increase in caspase-3/7 activation at 10 uM incubated for 48 hrs by luminometric caspase-glo 3/7 assay; type: functional, cell-based
Procedure, shortened: (§4)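 Cells in RPMI or DMEM with 10% heat-inactivated FBS and penicillin/streptomycin, 37 °C, 5% CO2, treated with 10 µM compound for 48 h. Caspase-3 and caspase-7 activity read by luminescent Caspase-Glo 3/7 assay, reported as fold induction over untreated cells; mean ± SD of three independent experiments, each in triplicate.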

PC-3 [9] = assay: Induction of cellular senescence in human PC3 cells assessed as wider cells at 10 uM incubated for 24 hrs by phase contrast microscopy; type: functional, cell-based; procedure, shortened: as §3
PC-3 [10] = assay: Induction of cell morphological changes in human PC3 cells assessed as loss of cell adherence at 10 uM incubated for 24 to 48 hrs by phase contrast microscopy; type: functional, cell-based; procedure, shortened: as §2
Jurkat = assay: Cell cycle arrest in human Jurkat cells assessed as increase in cell accumulation at G0/G1 phase at 10 uM incubated for 24 hrs by propidium iodide staining based flow cytometry analysis; type: functional
PC-3 [11] = assay: Induction of cellular senescence in human PC3 cells assessed as increase in nuclear size at 10 uM incubated for 24 hrs by phase contrast microscopy; type: functional, cell-based; procedure, shortened: as §3
LN-229 [12] = assay: Induction of mitochondrial membrane potential loss in human LN229 cells at 10 uM measured upto 48 hrs by JC-1 staining based flow cytometry analysis; type: functional, cell-based
Procedure, shortened: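 LN229 cells seeded at 5×10^5 cells/mL and adhered overnight, then given medium with 10 µM compound for the indicated time-points. Readout is mean FL3 (aggregate, 590 nm)/FL1 (monomer, 530 nm) fluorescence ratio; mean ± SD of three determinations.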

DNA = assay: Induction of DNA damage in human LN229 cells assessed as gammaH2AX phosphorylation at Ser139 residue at 10 uM incubated for 4 hrs by Flow cytometry analysis; type: cell-based
Procedure, shortened: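 Z-138 and LN229 cells treated 4 h with 10 µM compound or 1 µM doxorubicin. Fixed in 3.7% formaldehyde on ice, permeabilized with 0.2% Triton X, stained with rabbit anti-pS139 H2A.X (1:400) and Alexa 555 secondary, then analysed by flow cytometry. Fold γH2AX fluorescence versus untreated; mean ± SD of three experiments.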

PC-3 [13] = assay: Cell cycle arrest in human PC3 cells assessed as cell accumulation at S phase at 10 uM incubated for 24 hrs by propidium iodide staining based flow cytometry analysis relative to control; type: functional
MCF7 [14] = assay: Antiproliferative activity against human MCF7 cells assessed as reduction in cell viability at 10 uM incubated for 48 hrs by cell titer-glo assay; type: functional, cell-based
Procedure, shortened: (§5)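 Cells plated and treated 24 h later with 10 µM compound for 48 h; viable cells quantified by CellTiter-Glo ATP luminescence. Expressed as percentage of viable cells relative to untreated; mean ± SD of three independent experiments, each in triplicate.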

Homo sapiens [15] = species on record: Homo sapiens; assay: Antiproliferative activity against human SP53 cells assessed as reduction in cell viability at 10 uM incubated for 48 hrs by cell titer-glo assay; type: functional, cell-based; procedure, shortened: as §5
LN-229 [16] = assay: Induction of cell morphological changes in human LN229 cells assessed as cell rounding at 10 uM incubated for 24 to 48 hrs by phase contrast microscopy; type: functional, cell-based; procedure, shortened: as §2
Homo sapiens [17] = species on record: Homo sapiens; assay: Antiproliferative activity against human SKMG3 cells assessed as reduction in cell viability at 10 uM incubated for 48 hrs by cell titer-glo assay; type: functional, cell-based; procedure, shortened: as §5
MCF7 [18] = assay: Antiproliferative activity against human MCF7 cells assessed as reduction in cell viability incubated for 48 hrs by cell titer-glo assay; type: functional, cell-based; conditions: MCF7, 48 h
Procedure, shortened: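 Dose-response: cells plated, treated 24 h later for 48 h, then ATP measured by CellTiter-Glo luminescence. IC50 given as mean ± SD from three independent experiments, each in triplicate. Fibroblasts came from individuals. Cells were kept in RPMI or DMEM with 10% heat-inactivated FBS and penicillin/streptomycin at 37 °C, 5% CO2.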

JeKo-1 = assay: Induction of apoptosis in human JeKo1 cells assessed as increase in caspase-3/7 activation at 10 uM incubated for 48 hrs by luminometric caspase-glo 3/7 assay; type: functional, cell-based; procedure, shortened: as §4
LN-229 [19] = assay: Inhibition of colony formation in human LN229 cells at 10 uM incubated for 4 hrs by crystal violet staining based colony counting method; type: functional, cell-based
Procedure, shortened: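 LN229 and PC3 cells treated for 4 h with compound (10 µM) or with etoposide (30 µM positive control), washed, trypsinized and replated at 3000 cells per 60-mm plate. Colonies grown 7–10 days, fixed and stained with 0.5% crystal violet in 70% ethanol, and counted. Reported as percent of control; four independent experiments, each in duplicate.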

Homo sapiens [20] = species on record: Homo sapiens; assay: Induction of apoptosis in human JMV2 cells assessed as increase in caspase-3/7 activation at 10 uM incubated for 48 hrs by luminometric caspase-glo 3/7 assay; type: functional, cell-based; procedure, shortened: as §4

Row | Activity [7] | Compound | Activity (PC-3 [1]) | Activity (PC-3 [2]) | Activity (LN-229 [3]) | Activity (LN-229 [4]) | Activity (PC-3 [5]) | Activity (LN-229 [6]) | Activity (LN-229 [8]) | Activity (Z-138) | Activity (PC-3 [9]) | Activity (PC-3 [10]) | Activity (Jurkat) | Activity (PC-3 [11]) | Activity (LN-229 [12]) | Activity (DNA) | Activity (PC-3 [13]) | Activity (MCF7 [14]) | Activity (Homo sapiens [15]) | Activity (LN-229 [16]) | Activity (Homo sapiens [17]) | other results
1 | > 99% | CN(CCNCc1ccccn1)CCNCc1ccccn1 | Active | 19.7% | Active | Active | 2.13% | Active | inactive | Active | Active | Active | Active | Active | Active | inactive | 9.2% | Active | Active | Active | Active | pIC50 (MCF7 [18]): 5.50; Activity (JeKo-1): Active; inhibition (LN-229 [19]): inactive; Activity (Homo sapiens [20]): Active
2 | > 99% | c1ccc(CNCCN(CCNCc2ccccn2)Cc2ccc3ccccc3c2)nc1 | Active | 17.2% | Active | Active | 2.17% | Active | inactive | Active | Active | Active | Active | Active | Active | inactive | 8.9% | Active | Active | Active | Active | pIC50 (MCF7 [18]): 5.50; Activity (JeKo-1): Active; inhibition (LN-229 [19]): inactive; Activity (Homo sapiens [20]): Active
